{"data": "Measured values collected from several papers", "target": "Uncharacterized serine/threonine-protein kinase SBK3 (SBK3, Homo sapiens, UniProt P0C264)", "Residues used in one study (P0C264 1-359)": "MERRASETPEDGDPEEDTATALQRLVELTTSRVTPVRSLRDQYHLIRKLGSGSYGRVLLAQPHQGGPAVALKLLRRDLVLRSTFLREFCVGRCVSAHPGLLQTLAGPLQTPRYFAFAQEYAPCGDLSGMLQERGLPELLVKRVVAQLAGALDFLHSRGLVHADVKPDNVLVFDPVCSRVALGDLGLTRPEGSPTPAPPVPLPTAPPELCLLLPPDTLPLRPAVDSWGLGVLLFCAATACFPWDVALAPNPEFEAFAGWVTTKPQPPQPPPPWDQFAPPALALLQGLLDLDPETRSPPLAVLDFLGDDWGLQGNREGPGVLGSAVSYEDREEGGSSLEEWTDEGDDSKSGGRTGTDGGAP", "note": "Each line is one published result; the experiments were not run side by side."}
{"Structure (SMILES)": "O=C(NCCCN1CCOCC1)c1ccc(Nc2ncc(Cl)c(-c3ccc(Cl)s3)n2)cc1", "test": "binding, competition with immobilised ligand", "setting": "1 µM", "remaining binding [%]": 79}
{"Structure (SMILES)": "CC1CCCN1c1nccc(-c2cnn3ncccc23)n1 (stereo not drawn)", "test": "binding", "setting": "1 µM", "remaining binding [%]": 100}
{"Structure (SMILES)": "O=S(=O)(NC1CCC(c2cc(F)ccc2F)(S(=O)(=O)c2ccc(Cl)cc2)CC1)C(F)(F)F (stereo not drawn)", "test": "cell-free assay, competition with immobilised ligand", "setting": "1 µM", "remaining binding [%]": 93}
{"Structure (SMILES)": "N[C@H]1CCN(c2nccc(-c3cnn4ncccc34)n2)C1", "test": "binding", "setting": "1 µM", "remaining binding [%]": 100}
{"Structure (SMILES)": "c1cncc(-c2cccc(Nc3nccc(NC4CCCCC4)n3)c2)c1", "test": "binding, competition with immobilised ligand", "setting": "10 µM", "remaining binding [%]": 33}
{"Structure (SMILES)": "CCCCN(CCCC)C(=O)CN1C[C@@H](c2cc(OC)c3c(c2)OCO3)[C@H](C(=O)O)[C@H]1CC(C)(C)CCC", "test": "cell-free assay, competition with immobilised ligand", "setting": "1 µM", "remaining binding [%]": 100}
{"Structure (SMILES)": "O=C(Nc1c[nH]nc1C(=O)NC1CCNCC1)c1cc(F)cc(F)c1", "test": "binding, competition with immobilised ligand", "setting": "1 µM", "remaining binding [%]": 100}
{"Structure (SMILES)": "C[C@@H](c1ccc(-n2cnc3c(N)ncnc32)cc1)N1CCc2nn(C)c(Cc3ccccc3)c2C1=O", "test": "binding, competition with immobilised ligand", "setting": "0.1 µM", "remaining binding [%]": 99}
{"Structure (SMILES)": "COc1cnc(Nc2cccc(S(N)(=O)=O)c2)nc1N1CCN(c2ccccc2)C(=O)C1", "test": "binding, competition with immobilised ligand", "setting": "1 µM", "remaining binding [%]": 64}
{"Structure (SMILES)": "O=C(c1ccc(Nc2nccc(-c3cc4ccccc4s3)n2)cc1)N1CCC(N2CCCC2)CC1", "test": "binding, competition with immobilised ligand", "setting": "1 µM", "remaining binding [%]": 88}
{"Structure (SMILES)": "CCN1CCN(Cc2ccc(C(=O)Nc3ccc(C)c(Oc4ccc5c(c4)CC(=O)N5)c3)cc2C(F)(F)F)CC1", "test": "binding, competition with immobilised ligand", "setting": "1 µM", "remaining binding [%]": 100}
{"Structure (SMILES)": "CN(C)C(=O)Cn1cc(-c2nc([C@@](C)(c3ccc(-c4cnc(N)nc4)cc3)C3CC3)no2)cn1", "test": "cell-free assay, competition with immobilised ligand", "setting": "1 µM", "remaining binding [%]": 71}
{"Structure (SMILES)": "CN(C)c1ncc(F)c(-c2cnn3ncccc23)n1", "test": "binding", "setting": "1 µM", "remaining binding [%]": 74}
{"Structure (SMILES)": "C=CC(=O)N1CCC(C(=O)NCC(=O)N2CCN(c3nc(-c4cnc(N)nc4C(F)F)nc(N4CCOCC4)n3)CC2)CC1", "test": "binding, competition with immobilised ligand", "setting": "1 µM", "remaining binding [%]": 87}
{"Structure (SMILES)": "CS(=O)(=O)c1cc(C2(NC(=O)c3cncc4c3cnn4-c3ccc(F)cc3)CC2)ccn1", "test": "cell-free assay, competition with immobilised ligand", "setting": "1 µM", "remaining binding [%]": 100}
{"Structure (SMILES)": "c1cnn2ncc(-c3ccnc(N4CCC45COC5)n3)c2c1", "test": "binding", "setting": "1 µM", "remaining binding [%]": 71}
{"Structure (SMILES)": "CO[C@@H](C)c1c(Nc2ccc([C@@H](N(C)C(=O)C3CCS(=O)(=O)CC3)C(F)(F)F)cc2)cnc2cc(Cl)nn12", "test": "cell-free assay, competition with immobilised ligand", "setting": "1 µM", "remaining binding [%]": 81}
{"Structure (SMILES)": "F[C@@H]1CCN(c2nccc(-c3cnn4ncccc34)n2)C1", "test": "binding", "setting": "1 µM", "remaining binding [%]": 100}
{"Structure (SMILES)": "Cc1cnc(Nc2ccc(C(=O)N3CCC(N4CCCC4)CC3)cc2)nc1-c1cc2ccccc2s1", "test": "binding, competition with immobilised ligand", "setting": "1 µM", "remaining binding [%]": 46}
{"Structure (SMILES)": "O=C(N[C@H]1CCCCC/C=C\\C2C[C@@]2(C(=O)O)NC(=O)[C@@H]2C[C@@H](Oc3ccncc3)CN2C1=O)OC1CCCC1 (stereo partly drawn)", "test": "binding, competition with immobilised ligand", "setting": "1 µM", "remaining binding [%]": 79}
{"Structure (SMILES)": "CN(c1nccc(-c2cnn3ncccc23)n1)C1CC1", "test": "binding", "setting": "1 µM", "remaining binding [%]": 100}
